Assay results of several laboratories.
Medium: plasma

Structure (SMILES) | species | route | dose | setting | Cmax
CC(C)(O)c1ccccc1-c1ccc2[nH]c(/C=C/c3ccc(C(F)(F)F)cc3)nc2c1 | male human | oral | 50 mg | single dose, fasted, healthy volunteers | 160 ng/mL
CS(=O)(=O)CCNCc1ccc(-c2ccc3ncnc(Nc4ccc(OCc5cccc(F)c5)c(Cl)c4)c3c2)o1 | human | oral | 750 mg | multiple doses, twice daily, steady state, patients | 2110 ng/mL
CO[C@@H]1[C@H](OC(=O)N2CC(CCN3CCOCC3)C2)CC[C@]2(CO2)[C@H]1[C@@]1(C)O[C@@H]1CC=C(C)C | human | subcutaneous | 4.8 mg | single dose, healthy volunteers | 18.7 ng/mL
COCCOc1cnc2ccn([C@H](C)c3nnc4c(F)cc(-c5cnn(C)c5)cn34)c(=O)c2c1 | human | oral | 100 mg | multiple doses, once daily, patients | 2300 ng/mL
CCO[C@H]1CCN(Cc2c(OC)cc(C)c3[nH]ccc23)[C@H](c2ccc(C(=O)O)cc2)C1 | human | oral | 50 mg | multiple doses, twice daily, patients | 1800 ng/mL
CCCCC1=NC2(CCCC2)C(=O)N1Cc1ccc(-c2ccccc2S(=O)(=O)Nc2noc(C)c2C)c(COCC)c1 | human | oral | 200 mg | single dose, fasted, healthy volunteers | 5150 ng/mL
N#CN1C[C@H](n2nc(-c3ccc(Oc4ccc(Cl)cn4)cc3)c(C(N)=O)c2N)CCC12CC2 | human | oral | 600 mg | single dose, fasted | 1120 ng/mL
Br.Cc1ccc(Sc2ccccc2N2CCNCC2)c(C)c1 | human | oral | 5 mg | multiple doses, steady state, healthy volunteers | 9 ng/mL
C[C@@]1(c2cc(NC(=O)c3ccc(C#N)cn3)ccc2F)C=CSC(N)=N1 | human | oral | 150 mg | single dose | 906 ng/mL
CCCOc1ccc([C@H]2CNC(=O)N2c2ccc3[nH]cnc3c2)cc1 | human | oral | 200 mg | single dose, fasted, healthy volunteers | 1200 ng/mL
Cn1c(=O)oc2ccc(-c3ccc(C[C@@H](C#N)NC(=O)[C@@H]4CNCCCO4)cc3)cc21 | male human | oral | 5 mg | single dose, healthy volunteers | 50.7 nM
CCOc1ccc(Cc2cc([C@@H]3S[C@H](CO)[C@@H](O)[C@H](O)[C@H]3O)c(OC)cc2C)cc1 | male human | oral | 5 mg | single dose, fasted, healthy volunteers | 208 ng/mL
CCOc1cc2ncc(C#N)c(Nc3ccc(OCc4ccccn4)c(Cl)c3)c2cc1NC(=O)/C=C/[C@H]1CCCN1C | human | oral | 80 mg | single dose | 26.5 ng/mL
O=C(Nc1c(Cl)cncc1Cl)c1ccc(OC(F)F)c(OCC2CC2)c1 | human | oral | 0.25 mg | single dose, fasted | 6.4 ng/mL
Oc1cc(O)c2c(c1)O[C@@H](c1ccc(O)c(O)c1)[C@@H](O)C2 | human | oral | 10 mg | single dose | 0.4 ng/mL
Cc1ccc(C(=O)N(CCCN)[C@@H](c2oc3cc(Cl)ccc3c(=O)c2Cc2ccccc2)C(C)C)cc1 | human | intravenous | 4 mg/m² | single dose, patients, infusion | 489 ng/mL
CC(C)(C(=O)N1CCOc2c(C#N)cncc2C1)C(F)F | human | oral | 40 mg | single dose, fasted, healthy volunteers | 555 ng/mL
CC(C)n1cc(C#N)c2cc(-n3cc(C(=O)O)cn3)ccc21 | human | oral | 50 mg | single dose, fasted, healthy volunteers | 1440 ng/mL

Structure (SMILES) | species | route | dose | setting | Cmax
CCc1nc2c(C)cc(N3CCN(CC(=O)N4CC(O)C4)CC3)cn2c1N(C)c1nc(-c2ccc(F)cc2)c(C#N)s1 | human | oral | 300 mg | fed, healthy volunteers | 3300 ng/mL
CCn1c(=O)c(-c2cc(NC(=O)Nc3ccccc3)c(F)cc2Br)cc2cnc(NC)cc21 | human | oral | 30 mg | single dose, patients | 133 ng/mL
CNC(=O)c1cc(Oc2ccc(NC(=O)Nc3cc(C(C)(C)C)nn3-c3ccc4ncccc4c3)c(F)c2)ccn1 | human | oral | 150 mg | multiple doses, twice daily | 308 ng/mL
FC(F)(F)c1ccc(CNc2ccc(Cc3c[nH]c4ncc(Cl)cc34)cn2)cn1 | human | oral | 1000 mg | multiple doses, patients | 4440 ng/mL
CC[C@H](C)C(=O)O[C@H]1C[C@H](O)C=C2C=C[C@H](C)[C@H](CC[C@@H](O)C[C@@H](O)CC(=O)O)[C@H]21 | human | oral | 20 mg |  | 11.4 ng/mL
Cn1cc(-c2ccc(S(=O)(=O)[C@@H]3C[C@@H](C(=O)NC4(C#N)CC4)N(C(=O)C4(C(F)(F)F)CC4)C3)c(C(F)(F)F)c2)cn1 | human | oral | 30 mg | single dose, fasted, healthy volunteers | 212 ng/mL
CNC(=O)c1ccccc1Sc1ccc2c(/C=C/c3ccccn3)n[nH]c2c1 | human | oral | 5 mg | single dose, fasted | 51 ng/mL
Nc1cc(C(F)(F)F)c(-c2cc(N3CCOCC3)nc(N3CCOCC3)n2)cn1 | human | oral | 50 mg/day | patients | 595 ng/mL
COc1cc2c(Nc3ccc(Br)cc3F)ncnc2cc1OCC1CCN(C)CC1 | human | oral | 65 mg/m² | multiple doses, once daily, steady state, patients | 868 ng/mL
COc1cc2c(cc1OC)CN(CCc1ccc(NC(=O)c3cc(OC)c(OC)cc3NC(=O)c3cnc4ccccc4c3)cc1)CC2 | human | intravenous | 2 mg/kg | patients | 2500 nM
COc1ccc([C@@H]2CN(C(=O)[C@@H](O)CO)C[C@@]2(C)[C@@H](C)O)cc1OC1CN(c2ccc(C)cn2)C1 | human | oral | 10 mg | single dose, healthy volunteers | 319 ng/mL
CNCc1ccc(-c2[nH]c3cc(F)cc4c3c2CCNC4=O)cc1 | human | oral | 600 mg twice daily | multiple doses, steady state | 8190 nM
CO[C@H]1CC[C@H](N2C(=O)CNc3ncc(-c4ccc(C(C)(C)O)nc4)nc32)CC1 | human | oral | 60 mg | patients | 319 ng/mL
CC(C)(Sc1ccncc1-c1ccc(C#N)c2ccccc12)C(=O)O | male human | oral | 20 mg | single dose, fed, healthy volunteers | 181 ng/mL
O=C(/C=C/c1cccc(S(=O)(=O)Nc2ccccc2)c1)NO | human | intravenous | 1800 mg/m² | patients | 76800 ng/mL
COc1cc(C(=O)NC2CCN(C)CC2)c(F)cc1Nc1ncc(C(F)(F)F)c(Oc2cccc3c2C(=O)N(C)C3)n1 | human | oral | 10 mg | multiple doses, once daily, steady state, patients | 59.2 nM
CO[C@H]1/C=C\C=C(/C)C(=O)NC2=CC(=O)C(NCCN(C)C)=C(C[C@@H](C)C[C@H](OC)[C@H](O)[C@@H](C)/C=C(\C)[C@@H]1OC(N)=O)C2=O | human | intravenous | 27 mg/m² | patients, infusion | 443 ng/mL
